Screening data deposited in PubChem BioAssay by Sanford-Burnham Center for Chemical Genomics.
HKDC1 inh – HKDC1 hexokinase inhibitors, primary screen, biochemical, fluorescence, uHTS; AID 493160, 2011; 0.16% of 340,000 active; Q2TB90; recombinant HKDC1, G6PDH/diaphorase resazurin coupled fluorescence; inhibition, % at 20 µM;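 active means inhibition above about 35% when tested at 20 µM, limit read from the data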
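Assay system – recombinant HKDC1 (HK5) hexokinase enzyme, produced in-house · Input – HKDC1 at 5 µg/mL · Reagent – glucose plus 1 mM ATP as hexokinase substrates · Timing – 90 min reaction incubation at room temperature, dark · Measured by – G6PDH/diaphorase-coupled fluorescence, 1 mM NADP, 100 µM resazurin, 525/613 nm · Benchmarks – DMSO-enzyme wells negative, buffer-substituted wells positive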
STEP inh – STEP phosphatase inhibitors, primary screen, biochemical, fluorescence intensity, uHTS. recombinant STEP, OMFP fluorogenic substrate. AID 588621, 2011. Tyrosine-protein phosphatase non-receptor type 5 (Homo sapiens), P54829. inhibition, % at 20 µM. 0.25% of 360,000 active;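 active means inhibition at 20 µM, scaled per plate between control wells, above about 37%, limit read from the data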
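Test system: STEP tyrosine phosphatase / Reagent: OMFP at 25 µM / Doses: 20 µM, 1% DMSO / Read-out: percent inhibition scaled to no-enzyme and uninhibited-enzyme controls, plate-pattern corrected / Detection: FITC-channel fluorescence of OMFP product / Medium: Bis-Tris buffer pH 6.0, 2.5 mM DTT, 0.005% Tween 20 / Schedule: 20 min at room temperature, dark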
Scp1 inh – Scp-1 phosphatase inhibitors, primary screen, biochemical, colorimetric, uHTS. inhibition, % at 20 µM. Recombinant Scp1, phosphopeptide, malachite green phosphate absorbance. 0.88% of 340,000 active;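 active means inhibition above about 50% at 20 µM, limit read from the data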
Target sequence (Q9GZU7 76-261 limits assumed): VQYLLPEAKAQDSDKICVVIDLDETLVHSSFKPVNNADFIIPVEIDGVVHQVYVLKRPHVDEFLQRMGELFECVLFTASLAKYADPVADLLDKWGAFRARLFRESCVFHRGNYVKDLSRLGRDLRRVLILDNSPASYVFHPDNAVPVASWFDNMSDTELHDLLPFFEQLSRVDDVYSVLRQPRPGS
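Incubation: 45 min enzyme reaction at room temperature / System: truncated SCP-1 phosphatase (76-261aa) / Reagent: Phospho 17-mer peptide substrate / Buffer or medium: Acidic Tris acetate buffer with magnesium and detergent / Signal: absorbance at 630 nm / Doses: one concentration, 20 µM, with 1.0% DMSO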
LMPTP block – LMPTP phosphatase inhibitors, primary screen, biochemical, fluorescence intensity, uHTS; Low molecular weight phosphotyrosine protein phosphatase (Homo sapiens), P24666; recombinant LMPTP-A, OMFP fluorogenic substrate; inhibition, % at 20 µM; 0.22% of 360,000 active;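 active means compounds that cut the enzyme signal by at least half of the control window in the single-dose screen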
Target sequence (P24666 whole entry, looked up): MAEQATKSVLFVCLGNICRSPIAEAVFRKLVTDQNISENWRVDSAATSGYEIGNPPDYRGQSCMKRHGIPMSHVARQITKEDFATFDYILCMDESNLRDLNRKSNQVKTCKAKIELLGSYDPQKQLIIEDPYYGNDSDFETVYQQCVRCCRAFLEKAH
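Assay system: LMPTP-A phosphatase enzyme | Input: 0.625 nM enzyme | Also added: Fluorogenic phosphatase substrate OMFP at 400 µM final | Compound dosing: One test concentration per compound, 20 µM, with 3% DMSO overall | Schedule: 50 min enzyme reaction at room temperature, protected from light | Signal: Fluorescence intensity | Benchmarks: no-enzyme and uninhibited controls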
DNMT1 inh – human DNMT1 methyltransferase inhibitors, primary screen, biochemical, molecular beacon, fluorescence, HinP1I cleavage, uHTS; DNA (cytosine-5)-methyltransferase 1 (Homo sapiens), P26358; inhibition (reported as % activation of signal), % at 10 µM; 0.83% of 360,000 active; AID 588458, 2011; in the data active means inhibition above about 50%
SUMO1 PPI mod – modulators of SUMO1 protein-protein interactions, primary screen, biochemical, uHTS; Small ubiquitin-related modifier 1 (Homo sapiens), P63165; SUMO1 binding to a labelled peptide, TR-FRET, 1 h; inhibition, % at 20 µM; 0.33% of 360,000 active; AID 602429, 2012; in the data active means inhibition above about 37%
Target sequence (P63165 whole entry, looked up): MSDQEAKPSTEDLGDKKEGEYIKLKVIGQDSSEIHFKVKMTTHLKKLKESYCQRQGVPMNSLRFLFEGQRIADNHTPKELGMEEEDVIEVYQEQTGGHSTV
Large screens that a line does not name were inactive. This is a sample that favours compounds with a hit; in the whole collection about 1.8% have one here.

CCc1ccc(/C=C2\SC(=S)N(CCCC(=O)Nc3ccc(C(=O)O)cc3)C2=O)cc1	LMPTP block 64
COc1ccc(/C=N\NC(=O)c2cc(O)c(O)c(O)c2)cc1COc1ccc(C(=O)OCC(C)C)cc1	Scp1 inh 51
COc1ccc(S(=O)(=O)N2CCCC2CNC(=O)C(=O)Nc2ccc(F)cc2)cc1 (stereo not drawn)	none
CCn1c(SCC(=O)OC)nc2sc3c(c2c1=O)CC(C)(C)OC3	none
CCn1c(C)nc2cc(C(=O)NNC(=O)CN(C)S(=O)(=O)c3ccc(NC(C)=O)cc3)ccc21	none
C[C@H](CO)N1C[C@H](C)[C@@H](CN(C)C(=O)CCC(F)(F)F)OCc2cnnn2CCCC1=O	none (no result: HKDC1 inh, Scp1 inh)
O=C(N/N=C/c1ccc2nccnc2c1)c1ccc(Br)cc1	none
COc1ccc(OCC(O)CNC(=O)Nc2cc(F)ccc2C)cc1 (stereo not drawn)	none
CC(=O)c1ccc(NC(=O)[C@@H]2CCCN2C2=NS(=O)(=O)c3ccccc32)cc1	none
N=C1S/C(=C\c2ccc(-c3ccccc3C(=O)O)o2)C(=O)N1c1ccc2c(c1)OCO2	Scp1 inh 53
CC(C)(C)c1cc(C(=O)O)n(Cc2ccc(Cl)cc2Cl)n1	SUMO1 PPI mod 49
O=C(COc1ccccc1Cl)NCc1ccco1	none
Cc1cc(N/N=C/c2ccc(O)cc2)c2cccc(C)c2n1	LMPTP block 57
CC(C(=O)Nc1ccc(C(=O)O)c(O)c1)N1C(=O)/C(=C\c2ccco2)SC1=S (stereo not drawn)	STEP inh 64, Scp1 inh 70, DNMT1 inh 95, SUMO1 PPI mod 88
CC(C)N1C(=O)S/C(=C\c2ccc(-c3ccc(Cl)c(C(=O)O)c3)o2)C1=O	Scp1 inh 68
O=C(CCl)Nc1ccc(-c2ccccc2)cc1	SUMO1 PPI mod 56
Cc1ccc2[nH]c(=O)c(CN(Cc3cccs3)S(=O)(=O)c3ccc4c(c3)OCCO4)cc2c1	none
Cc1ccc(S(=O)(=O)N2CCOCC2)cc1C(=O)OCC(=O)Nc1ccc2[nH]c(=O)[nH]c2c1	SUMO1 PPI mod 82
O=C(CNS(=O)(=O)c1ccccc1)OCC(=O)c1c[nH]c2ccccc12	none
COc1ccc(-c2cc(C)no2)cc1S(=O)(=O)Nc1cccc(CN2CCCC2)c1	none
Cn1c(SCC(=O)O)nc2sc3c(c2c1=O)CCC3	none
CC(C)CC1=C/C(=C/c2ccc(-c3ccccc3)o2)C(=O)O1	DNMT1 inh 92
O=C(COc1ccc(Cl)cc1Cl)Nc1ccc(-c2ccc(N3CCOCC3)nn2)cc1	SUMO1 PPI mod 55
CCCCn1c(NS(=O)(=O)c2ccccc2)c(S(=O)(=O)c2ccc(C)cc2)c2nc3ccccc3nc21	DNMT1 inh 80.0, SUMO1 PPI mod 48.2
CCOC(=O)C1(Cc2ccccc2)C(=O)Nc2ccccc21 (stereo not drawn)	none
CC(C)[C@H](NC(=O)[C@H]1N2C(=O)c3ccccc3C2SC1(C)C)C(=O)NCc1ccco1 (stereo partly drawn)	none
NNc1ccc([N+](=O)[O-])c2[nH][nH]c(=O)c12	STEP inh 96, LMPTP block 84, DNMT1 inh 85, SUMO1 PPI mod 99 (no result: HKDC1 inh, Scp1 inh)
Nc1nc(N)c(Cc2ccc(Cl)cc2Cl)c(N)n1	LMPTP block 64
C=CCC[C@H](Cc1ccc(F)cc1)C(=O)OC[C@@H](C)NC(=O)[C@@H](CC=C)CC(=O)N[C@H](CO)Cc1ccccc1	none
O=C1CCCN1CCCNS(=O)(=O)c1ccc(Br)cc1	none
O=C(CN1C(=O)/C(=C/c2ccco2)SC1=S)Nc1ccc(C(=O)O)c(O)c1	STEP inh 64, DNMT1 inh 95, SUMO1 PPI mod 78
O=C(NCc1ccco1)c1ccc(Cn2cc([N+](=O)[O-])cn2)o1	none
Cc1ccc(-n2nnnc2CN2CCCCC2)cc1	none
CCCc1cc(=O)[nH]c(SCC(=O)c2c(N)n(C3CC3)c(=O)[nH]c2=O)n1	none
